Among the data in the RNAGym collection of RNA variant scans (doi:10.1126/science.aae0568) are yeast fitness values, retold here.

First the molecules themselves.
B1: tRNA (parent)
chain: GUUCCGUUGGCGUAAUGGUAACGCGUCUCCCUCCUAAGGAGAAGACUGCGGGUUCGAGUCCCGUACGGAACG

Fewer inactive variants are shown than the library holds. Some results are limits rather than exact numbers.

This data set covers variants of B1. The experiment in a line: yeast fitness relative to wild type (ratio to wild type); higher = fitter; tRNA-Arg(CCU), competitive growth, 37 C, YPD. In short, it runs like this:
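A pool of Saccharomyces cerevisiae strains, each with a tRNA-Arg(CCU) gene variant at the native genomic locus, was competed in YPD at 37°C for 24 hours across six parallel replicates. The variants had been chemically synthesised at a 3% per-site mutation rate over 69 sites, and gene amplicons before and after competition were read by 100-nucleotide paired-end sequencing. Darwinian fitness relative to wild type rested on changes in genotype frequencies. Genotypes required ≥ 100 starting reads, and estimates < 0.5 were set to 0.5.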
Take C22U C27A C46A: the yeast fitness was 0.66.

Consider G18C C31G A42G G67A, for which the yeast fitness was at most 0.5. The figure for C5A C27G C30U U32C A36G A37U G67A is at most 0.5; for C24U C34A it is 0.783; for U16A C24U G44C C61U C66U it is at most 0.5. Regarding C4A G9C C11G A21C C55U C62U G67C, the yeast fitness was at most 0.5. Under C29U G38A stands 0.733; under C4A A43U, 0.841. As to G6C G25A C27G, the yeast fitness was 0.591. Under G17C G44A A45C stands at most 0.5.

In the case of U26G G68C, the yeast fitness amounted to 0.596. Regarding C5U C11G A15U U32A U35G, the yeast fitness amounted to 0.562. The figure for A36C A43U is 0.575; for A45U U53C G67A A69C it is 0.635; for A36C U53A it is 0.643. In the case of A37G U54C, the yeast fitness turned out to be 0.674. Under A14U A37U A65G stands at most 0.5. The figure for C62G G63C is 0.588. Under C11U G67A A69U stands 0.652; under U35A A43G, 0.624; under C11A C27U U28C A57C C62A, 0.716. Consider A42C A45G G51A, for which the yeast fitness is at most 0.5.

Turning to U8C A15G G25C A45U, the yeast fitness came out at 0.684. The figure for C22A C33A G39C is at most 0.5; for G50A G63C it is 0.737; for C24U C27U G39C it is at most 0.5. The figure for U19C C27A is 0.987; for A43U C62U it is 1.01. Under C5G A14C C29U C33G stands at most 0.5; under G12C A21C C60A, at most 0.5; under C33A G39C C49U U54A G68A, at most 0.5. A15G U28G U53A G56A: the yeast fitness is at most 0.5. The figure for U3A C24G C29A G50C A57C C66U is at most 0.5; for U19C A21G U26G it is 1.01. Regarding U8A A15C A20C U28C, the yeast fitness was at most 0.5. Under C11G C24G C27A U28C C33U A65U stands at most 0.5. For the variant C34A A57C, the yeast fitness was at most 0.5. The figure for A43C G52C C55U A69C is at most 0.5; for U26A U54A C55U it is at most 0.5; for U8C C22U G58C it is at most 0.5. The figure for A40G C61G is 0.628. With U16C A21G G63C, the yeast fitness is at most 0.5. The figure for A21U A45U G51A C55G A65C is at most 0.5; for U32C G44C it is 0.842; for C4U C22U G23A it is at most 0.5. For the variant A21G C22A A40U C61U, the yeast fitness is 0.507. Under G10C A20G C24U G38C G56C stands 0.561. In the case of C30A C49U G67U, the yeast fitness is 0.608. Under A36U C49U G58C C66U stands at most 0.5; under A14U U28A G41C A42U G52A A70C, at most 0.5; under C34U G39C A69U, at most 0.5. The figure for C5G A65C G68A is 0.671. The figure for A14G C22U A45U is 0.626; for C5G C29U A37G A65G it is at most 0.5; for G38A A40U G50C C60G G67A A70C it is at most 0.5. As to C5G C61U U64G, the yeast fitness worked out at 0.87.

With U16C U54A C66U, the yeast fitness was at most 0.5. Under G6C C11U C27G G41C stands at most 0.5; under A43G A45C G51A, at most 0.5; under C11G A36C C46U, at most 0.5.

For the variant U7G G44A C61U, the yeast fitness was determined as 0.689. The figure for G12A C34U A37U G41A C55U A69C is at most 0.5; for C5G C27G C29U A45G C49A C66U it is at most 0.5; for G12U C33U C34G it is at most 0.5. On to G6A G23C G41C C49U, for which the yeast fitness is at most 0.5. The figure for C11G A15C A70C is at most 0.5. Under U53A G68C stands 0.6; under C5G U26C C55G U59A U64G, at most 0.5.

On to G39C U59A, for which the yeast fitness turned out to be 0.779.

On to C11A C34G, for which the yeast fitness is at most 0.5. Under C4U G12A U28A A42C stands 0.515; under C5G U53C C55A A57G, at most 0.5. As to C4G C11U C22G A40U A43G U53C A70G, the yeast fitness was at most 0.5. The figure for G23C C24G C33G A40U A70G is at most 0.5; for A21G U32C C34G it is at most 0.5. Regarding C11G G39A, the yeast fitness was determined as 0.63. Under G17C A21G U26G stands at most 0.5; under A42G G51A, 0.822. Under U32G C62U stands 0.625; under C27U A36G G56C, at most 0.5; under U13C U47C C62U, 0.715. C4U C31U A40U A69U: the yeast fitness stood at 0.625. Take U3C C5G U19G C31A C46A: the yeast fitness came to 0.663. Under C46G G67C stands 0.86; under U8C A69U, 0.933; under U16C C46U, 1.05. Consider A43C C55U, for which the yeast fitness was determined as 0.721.

A20C U53C: the yeast fitness worked out at 0.717.

With A42C A69C A70U, the yeast fitness came out at 0.721. Under A14U U19G C30G stands at most 0.5; under A15G C31G U35C A43C, 0.586.

As to A14C C33G G44A C49A C55A, the yeast fitness is at most 0.5.

For U28A A40C C46G, the yeast fitness is at most 0.5.

In the case of C11G A21U G39C G44A U47A, the yeast fitness is at most 0.5. The figure for A14G C27G A65U G68U is at most 0.5; for G12C U13G A15C A36U C55G it is at most 0.5. The figure for U2C C29A C31A A40U C49U is 0.554; for A15U C60A G63A it is at most 0.5. Under G6C C49U U53C C61G stands at most 0.5; under U3C G38A, 1.05. On to U26G G63A, for which the yeast fitness turned out to be 0.919. In the case of U26A C27U A65G A69G, the yeast fitness came to 0.669. Turning to C4A C49U A65U, the yeast fitness was at most 0.5. The figure for C33U C62A is 0.824. With C5U C27G C34G, the yeast fitness is at most 0.5.

As to C5G C30U U47A G51A A57G, the yeast fitness was at most 0.5. The figure for C27U A36C A69U is 0.646. With G6C C11A U32A A42G C55U, the yeast fitness stood at 0.605. In the case of U3C C5G U28G C31U G51A U54A U59A, the yeast fitness is at most 0.5. Under A14G G39A G51C stands at most 0.5; under C24G U28C A43U C60A, at most 0.5; under C5G U19G, 0.916.

On to U7G U16G C61U, for which the yeast fitness is at most 0.5. The figure for U7C C27U A45U C66U is 0.617; for C11U A40G C61G it is at most 0.5; for A15U C66U it is 0.738. Under C46G U59C stands 1.05; under U7G C11U G58A, 0.589. Under C11G C22A C46G stands at most 0.5; under C46G U59C G68C, at most 0.5. Turning to C22U U53A, the yeast fitness was 0.673. Under G10C U26A C49U A65U stands 0.553. Under U19A A36G U59A stands at most 0.5. Under C4A C5A C11U A20U A69C stands at most 0.5. C5A U13G U32A A42U G52A U54A A69C: the yeast fitness is at most 0.5. The figure for A21U G41A A57C is at most 0.5; for A15C C31U G63A it is at most 0.5; for A15U C24G C30U A57U it is 0.832. Consider U7A U54A, for which the yeast fitness stood at 0.506.

For U13C G44A C49U, the yeast fitness was 0.799. Under C4A G17A C27G C55U stands 0.62; under A65G A70U, 0.943.

As for C29U C66A, the yeast fitness amounted to 0.591.

Regarding C30U A45C G58A G67U, the yeast fitness is at most 0.5. For the variant C33A A43G A45C C60A, the yeast fitness was determined as 0.564. The figure for U47C G68U is 1.1.

Take C22U U54C: the yeast fitness is 0.724.

On to U3C G25A A45G, for which the yeast fitness is 0.59. Under U26A C33U U53C stands 0.54; under C4G C29G C49U C60G, at most 0.5; under A15G A20U C34A C60A A70C, at most 0.5.

In the case of A36C C61U, the yeast fitness turned out to be 0.581.

For U3C C24G C49U C55G G58A, the yeast fitness turned out to be 0.576. Under C5A C22G C29A G67A stands 0.531; under A36U A43C G44C G48C, at most 0.5. The figure for U13A U32C A65C is 0.539; for G9A U53A A65C A70C it is at most 0.5; for U32C A40G C49G it is 0.514.

Turning to A15G A21U G63A, the yeast fitness was determined as 0.627.

Regarding U16A C30G C34G A42U G52A A57C A65G, the yeast fitness was at most 0.5. As for U3G C5U G51A, the yeast fitness is at most 0.5.

On to C27A A36G C49U A70U, for which the yeast fitness was at most 0.5. The figure for C22A U47A C66A is at most 0.5. The figure for U16A G41A A69C is 0.631; for U35C A43C C55G A65U it is at most 0.5; for C11A U16C C27G G48C it is at most 0.5.

As for U2C U13C C22G U26A C31U A42C G50C U64A C66U G68C, the yeast fitness is at most 0.5. The figure for U19A C30A A45U G50C is 0.62. Under A42U G63A G68C stands 0.544; under G9A C22A A57G, 0.628; under U28G A40U A43U, 0.878. For the variant G6C G56A, the yeast fitness was 1.03. The figure for U2G U13A C22U is 0.579; for U13A A37U U53G it is 0.536; for G17C U35C G51A C66G it is at most 0.5.

For the variant G9A U47A A69U, the yeast fitness was found to be 0.676. Under C11G A36U A42G A43C stands 0.527.
